Read-outs that look alike come from different tables or passages of the source.
Columns and labels:
[1] = target: T1, HER2-TK (Homo sapiens, UniProt P04626); assay: SPR kinetic analysis of binding to immobilized HER2-TK
[2] = system: SKOV3 (HER2-positive cell); assay: MTT cell viability assay, SKOV3; type: cell-based, human; details: read-out: cell inhibition IC50 SKOV3 (HER2-positive cell), 72 h, mean ± SD
How it was run: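 SKOV3 cells grown in DMEM at 37 °C, 5% CO2, seeded at 1 × 10^4 cells/well and left 16 h. Test compound from DMSO stock (final DMSO ≤1%) was added in complete medium, 2-fold dilutions from 100 μM, for 72 h. MTT added for 3 h at 37 °C, formazan dissolved in DMSO, read at 550/590 nm. Triplicate; IC50 by nonlinear regression.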

[3] = target: T1, HER2-TK; assay: HER2-TK inhibitory activity assay; type: biochemical
[4] = SPR, PBS pH 7.4 with 5% DMSO, mean ± SD

T1 sequence (P04626 676-1255 limits assumed): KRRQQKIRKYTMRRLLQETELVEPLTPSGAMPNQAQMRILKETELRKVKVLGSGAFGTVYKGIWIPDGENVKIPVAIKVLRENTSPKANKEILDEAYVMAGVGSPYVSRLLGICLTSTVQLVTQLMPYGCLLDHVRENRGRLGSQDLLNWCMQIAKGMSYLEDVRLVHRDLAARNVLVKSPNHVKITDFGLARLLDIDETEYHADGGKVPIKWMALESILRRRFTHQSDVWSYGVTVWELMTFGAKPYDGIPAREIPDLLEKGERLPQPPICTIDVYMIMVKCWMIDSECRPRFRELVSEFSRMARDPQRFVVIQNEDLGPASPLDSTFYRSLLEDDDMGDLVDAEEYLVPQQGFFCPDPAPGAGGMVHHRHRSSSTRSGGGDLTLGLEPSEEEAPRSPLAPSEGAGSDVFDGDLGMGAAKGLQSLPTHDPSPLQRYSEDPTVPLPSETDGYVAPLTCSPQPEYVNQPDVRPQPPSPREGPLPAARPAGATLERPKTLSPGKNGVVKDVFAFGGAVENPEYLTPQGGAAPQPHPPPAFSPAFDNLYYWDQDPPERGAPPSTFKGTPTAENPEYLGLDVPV

| SMILES | kd [1, 4] | IC50 [2] [µM] | Kd [1] [µM] | IC50 [3] [µM] | ka [1, 4] | kon ([1]; read-out: association rate constant (ka)) [M⁻¹ s⁻¹] | kd ([1]; SPR) | kon ([1]; pH 7.4, read-out: ka) [M⁻¹ s⁻¹] |
| --- | --- | --- | --- | --- | --- | --- | --- | --- |
| CN(C)C/C=C/C(=O)Nc1cc2c(Nc3ccc(F)c(Cl)c3)ncnc2cc1O[C@H]1CCOC1 [Afatinib, reference compound] | 9.95 ± 0.16 10^–3/s | 8.4 ± 0.9 |  |  |  |  |  |  |
| C=C(C)[C@@H]1CCC(C)=C[C@H]1c1c(O)cc(CCCCC)cc1O [CBD, cannabidiol] | 6.33 ± 0.06 10^–3/s | 13.8 ± 1.7 | 6.16 ± 0.25 | 0.038 ± 0.002 |  |  |  |  |
| CCCCCc1cc(O)c(C/C=C(\C)CCC=C(C)C)c(O)c1 [CBG, cannabigerol] | 3.77 ± 0.02 10^–3/s | 16.6 ± 1 | 17.1 ± 0.8 | 0.0247 ± 0.0026 | 2.21 ± 0.11 10^2/(M·s) | 221 |  |  |
| CCCCCc1cc(O)c2c(c1)OC(C)(C)c1ccc(C)cc1-2 [CBN, cannabinol] | 3.14 ± 0.09 10^–3/s |  | 26 ± 2.97 | 0.0874 ± 0.0017 |  |  | 3.14 × 10^–3 s^–1 | 122 ± 11 |
| CS(=O)(=O)CCNCc1ccc(-c2ccc3ncnc(Nc4ccc(OCc5cccc(F)c5)c(Cl)c4)c3c2)o1 [Lapatinib, reference compound] |  | 8 ± 1.4 |  |  |  |  |  |  |

— PMC11840771 (ACS Omega, 2025)
